IC50 data for 16 compounds are collected here from ChEMBL document CHEMBL1157835, “Synthesis and evaluation of verticipyrone analogues as mitochondrial complex I inhibitors” (Bioorg Med Chem, 2010).

The structures appear in SMILES notation.

The nature of test [1]: Cytotoxicity against human CRL2366 cells by MTT assay. The format is functional, cell-based. In a few lines: (§1)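 MTT growth assay. MCF-7, A-549 and 3LL cells grown in RPMI-1640; CRL-2365 and CRL-2366 grown in DMEM. All media had 10% FBS, penicillin G (100 U/mL) and streptomycin (100 μg/mL).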
In general terms: Formazan colour is commonly taken as a measure of viable cells.

For test [2], the system named is A549. Put plainly: Cytotoxicity against human A549 cells by MTT assay. The format is functional, cell-based. The method, boiled down:
as §1

Test [3] deals with MCF-10A. In words: Cytotoxicity against human MCF10A cells by MTT assay. The test is classed as functional, cell-based. In a few lines:
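MTT growth assay on MCF-10A cells grown in Mammary Epithelial Growth Medium following the supplier protocol.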

A short description of test [4]: Cytotoxicity against mouse 3LL cells by MTT assay. The test is classed as functional, cell-based. The method, boiled down:
as §1

Test [5] is described as follows: Inhibition of mitochondrial complex 1 in human MCF7 cells assessed as concentration required to obtain half maximal lactate production after 3 hrs by spectrophotometry. The format is cell-based. To be noted: MCF7, 3 h. In a few lines: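 MCF-7 cells seeded at 2 × 10^5 per well and grown 24 h to about 50% confluence, then rinsed. Compounds given in Krebs-Ringer buffer for 3 h, with buffer controls. Supernatant lactate measured by ΔOD at 363 nm (ε 9.1 mM−1 cm−1). IC50 is the dose giving 50% of maximal lactate production. Points are the mean ± SD of triplicates; experiments repeated at least three times.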

The nature of test [6]: Inhibition of NADH oxidase from beef heart submitochondrial particles by spectrophotometry. Also on record: species or system Bos taurus. The method, boiled down:
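Bovine heart inverted SMP, stored in 0.25 M sucrose/10 mM Tris-HCl pH 7.4 at −80 °C, diluted to 0.5 mg/mL and activated with 300 NADH. Assayed at 30 °C in 50 mM Hepes pH 7.5, 5 mM MgCl2, 30 μg protein. SMP pre-equilibrated with inhibitor 5 min, then 50 μM NADH added. Rates from the linear part of the trace at 340 nm. Ethanol ≤2%.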

A short description of test [7]: Inhibition of NADH-ubiquinone oxidoreductase from beef heart submitochondrial particles by spectrophotometry. Also on record: species or system Bos taurus. In a few lines:
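Bovine heart inverted SMP, activated with 300 NADH, 30 μg protein, 30 °C. 5 min inhibitor pre-equilibration, then 50 μM NADH added. Read at 340 nm. […] IC50 is the final concentration giving 50% inhibition; mean ± SD of three independent experiments.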

Test [8] can be described thus: Cytotoxicity against human CRL2365 cells by MTT assay. The format is functional, cell-based. The method, boiled down:
as §1

The subject of test [9] is MCF7. Put plainly: Cytotoxicity against human MCF7 cells by MTT assay. The test is classed as functional, cell-based. The method, boiled down: as §1

On to `CCCCCCCC[C@@](C)(O)CCc1oc(=O)c(C)c(O)c1C`, for which the IC50 was more than 31 µM in test [1]; more than 31 µM in [2]; more than 31 µM in test [3]; more than 31 µM in [4]; 8.6 µM in [5]; 14.7 µM in [6]. The IC50 in test [7] was 19 µM; in [8] it was more than 31 µM; in test [9], more than 31 µM.
Regarding `CCCCCCCC[C@@](C)(O)CCc1oc(OC)c(C)c(=O)c1C`, the IC50 in test [1] was found to be 2.7 µM; in test [2], 5.3 µM; in test [3] it was 5.3 µM; in test [4], 0.39 µM; in [5] it was 0.3 µM; in test [6], 0.0459 µM. Further, the IC50 in test [7] worked out at 0.133 µM; in [8], 3.3 µM; in [9], 3.3 µM.
With `CCCCCCCCC(C)(O)CCc1[nH]c(=O)c(C)c(O)c1C` (racemic), the half-inhibitory concentration (IC50) in test [6] is 4.29 µM; in [7] it was 1.25 µM.
Consider `CCCCCCCC[C@](C)(O)CCc1oc(OC)c(C)c(=O)c1C`, for which the IC50 in [1] was 3.3 µM; in test [2], 4.1 µM; in test [3], 5.6 µM; in test [4], 0.34 µM; in test [5] it was 0.18 µM; in test [6] it was 0.0432 µM. Further, the IC50 in test [7] amounted to 0.126 µM; in test [8], 2.4 µM.
Take `CCCCCCCCC(C)(O)CCc1oc(C)c(C)c(=O)c1C` (racemic): the IC50 is more than 31 µM in test [1]; more than 31 µM in test [2]; more than 31 µM in test [3]; more than 31 µM in test [4]; 0.94 µM in test [5]; 0.055 µM in test [6]. For the same compound, the IC50 was 0.18 µM in test [7], more than 31 µM in [8] and more than 31 µM in test [9].
`CCCCCC[C@H]1C(=O)O[C@H](C)[C@H](NC(=O)c2cccc(NC=O)c2O)C(=O)O[C@@H](C)[C@@H]1OC(=O)CC(C)C` [ANTIMYCIN A]: the IC50 in [5] was less than 0.15 µM.
As to `COc1oc(CC(O)CCCCCOc2ccccc2)c(C)c(=O)c1C` (stereo not given), the half-inhibitory concentration (IC50) in test [6] was 0.219 µM; in [7] it was 0.595 µM.
As for `CCCCC(O)Cc1oc(OC)c(C)c(=O)c1C` (stereo not given), the IC50 in test [5] was more than 20 µM; in [6], more than 20 µM; in test [7], more than 25 µM.
With `CCCCCCCC[C@@](C)(O)CCc1oc(C)c(C)c(=O)c1C`, the IC50 in test [6] was 0.0508 µM; in [7], 0.145 µM.
Taken in the same sequence, the figures for `CCCCCCCC[C@](C)(O)CCc1oc(C)c(C)c(=O)c1C` were 0.0475 µM and 0.135 µM.
As to `CCCCCCCCC(C)(O)CCc1oc(OC)c(C)c(=O)c1C` (racemic), the IC50 is 0.38 µM in test [5], 0.0526 µM in test [6] and 0.151 µM in test [7].
As to `COc1oc(CC(O)CCCCCOc2ccc(-c3ccccc3)cc2)c(C)c(=O)c1C` (stereo not given), the IC50 in test [1] turned out to be 19.5 µM; in test [2] it was 17 µM; in [3] it was 9.2 µM; in test [4], 13.5 µM; in test [5], 0.34 µM; in test [6] it was 0.0359 µM. Further, the IC50 in [7] stood at 0.102 µM; in test [8] it was 12.4 µM; in test [9] it was 17.4 µM.
Consider `CCCCCCCCC(C)(O)CCc1oc(=O)c(C)c(O)c1C` (racemic), for which the IC50 in test [1] is more than 31 µM; in [2] it was more than 31 µM; in test [3], more than 31 µM; in test [4], more than 31 µM; in test [5], 4.9 µM; in test [6], 13.6 µM. In addition, the IC50 in test [7] is 16.4 µM; in test [8] it was more than 31 µM; in [9] it was more than 31 µM.
For `CCCCCCCCCC(O)Cc1oc(OC)c(C)c(=O)c1C` (stereo not given), the IC50 in test [1] was more than 31 µM; in [2], 20.7 µM; in [3], 9.9 µM; in test [4], 22.2 µM; in test [5], 0.9 µM; in test [6], 0.0649 µM. The IC50 in [7] came out at 0.231 µM; in test [8], 29.9 µM; in test [9], 23.2 µM.
Regarding `COc1oc(CC(O)CCCCCCc2ccccc2)c(C)c(=O)c1C` (stereo not given), the IC50 in [1] was more than 27 µM; in test [2], more than 27 µM; in test [3], 15.1 µM; in test [4], 17.3 µM; in test [5], 0.88 µM; in test [6], 0.0725 µM. For the same compound, the IC50 in test [7] was 0.257 µM; in test [8], more than 27 µM; in [9], more than 27 µM.
Take `CCCCCCCC[C@](C)(O)CCc1oc(=O)c(C)c(O)c1C`: the IC50 in test [1] is more than 31 µM; in [2] it was more than 31 µM; in [3] it was more than 31 µM; in test [4] it was more than 31 µM; in test [5], 16.6 µM; in test [6], 10.7 µM. Besides, the IC50 is 13.3 µM in [7], more than 31 µM in [8] and more than 31 µM in test [9].

A word on the IC50: it is the concentration at which inhibition is half-maximal.
